Experimental data from ChEMBL document CHEMBL1944580, “Synthesis of novel sulfonamide-1,2,4-triazoles, 1,3,4-thiadiazoles and 1,3,4-oxadiazoles, as potential antibacterial and antifungal agents. Biological evaluation and conformational analysis studies” (2012).
In brackets after ≈: the same amount, converted by molar mass.

Legend:
Bacillus cereus [1] = assay: Antibacterial activity against Bacillus cereus clinical isolate after 24 hrs by micro dilution method; format: functional
Method in brief: (§1)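 Microdilution MIC in 96-well plates. Bacterial suspensions adjusted in sterile saline to 1.0 × 10^5 CFU/ml, giving 1.0 × 10^4 cfu per well in LB broth. Compounds tested at up to 1 mg/ml. Plates incubated 24 h. MIC taken as the lowest concentration with no visible growth under a binocular microscope. OD at 655 nm was also read against a blank and the positive control. Streptomycin and ampicillin were the positive controls.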

Enterobacter cloacae [2] = assay: Antibacterial activity against Enterobacter cloacae human isolate after 24 hrs by micro dilution method; format: functional; method in brief: as §1
Enterobacter cloacae [3] = assay: Antibacterial activity against Enterobacter cloacae human isolate treated for 24 hrs followed by sub-cultivated for 72 hrs by micro dilution method; format: functional
Method in brief: (§2)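 2 µl from each well was serially subcultured into 100 µl fresh broth per well and incubated a further 72 h. MBC is the lowest concentration with no visible growth, taken as 99.5% killing of the original inoculum. Streptomycin and ampicillin were the positive controls.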

Aspergillus flavus [4] = assay: Antifungal activity against Aspergillus flavus ATCC 9643 treated for 72 hrs followed by sub-cultivated for 5 days by serial dilution method; format: functional
Method in brief: (§3)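 MFC obtained after the 72 h, 28 °C malt-broth microdilution (spore inoculum about 1.0 × 10^5 per well, compounds from 1 mg/ml DMSO). 2 µl was serially subcultured into 100 µl broth per well and incubated a further 5 days at 28 °C. MFC is the lowest concentration with no visible growth, taken as 99.5% killing of the original inoculum.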

Pseudomonas aeruginosa [5] = assay: Antibacterial activity against Pseudomonas aeruginosa ATCC 27853 after 24 hrs by micro dilution method; format: functional; settings: ATCC 27853, 24 h; method in brief: as §1
Trichoderma viride [6] = assay: Antifungal activity against Trichoderma viride IAM 5061 treated for 72 hrs followed by sub-cultivated for 5 days by serial dilution method; format: functional; method in brief: as §3
Micrococcus flavus [7] = assay: Antibacterial activity against Micrococcus flavus ATCC 10240 after 24 hrs by micro dilution method; format: functional; settings: ATCC 10240, 24 h; method in brief: as §1
Listeria monocytogenes [8] = assay: Antibacterial activity against Listeria monocytogenes NCTC 7973 after 24 hrs by micro dilution method; format: functional; settings: NCTC 7973, 24 h; method in brief: as §1
Fulvia fulva [9] = assay: Antifungal activity against Fulvia fulva after 72 hrs by serial dilution method; format: functional
Method in brief: (§4)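 Modified microdilution MIC. Spores were washed from malt agar cultures with sterile 0.85% saline containing 0.1% Tween 80 and adjusted to about 1.0 × 10^5 per 100 µl well in malt broth. Compounds were dissolved in DMSO (1 mg/ml). Plates incubated 72 h at 28 °C. MIC is the lowest concentration with no visible growth under a binocular microscope. Bifonazole and ketoconazole were the references.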

Fulvia fulva [10] = assay: Antifungal activity against Fulvia fulva treated for 72 hrs followed by sub-cultivated for 5 days by serial dilution method; format: functional; method in brief: as §3
Escherichia coli [11] = assay: Antibacterial activity against Escherichia coli ATCC 35210 after 24 hrs by micro dilution method; format: functional; settings: ATCC 35210, 24 h; method in brief: as §1
Aspergillus versicolor [12] = assay: Antifungal activity against Aspergillus versicolor ATCC 11730 after 72 hrs by serial dilution method; format: functional; settings: ATCC 11730, 72 h; method in brief: as §4
Aspergillus niger [13] = assay: Antifungal activity against Aspergillus niger ATCC 6275 treated for 72 hrs followed by sub-cultivated for 5 days by serial dilution method; format: functional; method in brief: as §3
Penicillium ochrochloron [14] = assay: Antifungal activity against Penicillium ochrochloron ATCC 9112 treated for 72 hrs followed by sub-cultivated for 5 days by serial dilution method; format: functional; method in brief: as §3
Bacillus cereus [15] = assay: Antibacterial activity against Bacillus cereus clinical isolate treated for 24 hrs followed by sub-cultivated for 72 hrs by micro dilution method; format: functional; method in brief: as §2
Aspergillus niger [16] = assay: Antifungal activity against Aspergillus niger ATCC 6275 after 72 hrs by serial dilution method; format: functional; settings: ATCC 6275, 72 h; method in brief: as §4
Talaromyces funiculosus [17] = assay: Antifungal activity against Penicillium funiculosum ATCC 36839 treated for 72 hrs followed by sub-cultivated for 5 days by serial dilution method; format: functional; method in brief: as §3
Aspergillus fumigatus [18] = assay: Antifungal activity against Aspergillus fumigatus human isolate after 72 hrs by serial dilution method; format: functional; method in brief: as §4
Micrococcus flavus [19] = assay: Antibacterial activity against Micrococcus flavus ATCC 10240 treated for 24 hrs followed by sub-cultivated for 72 hrs by micro dilution method; format: functional; method in brief: as §2
Staphylococcus aureus [20] = assay: Antibacterial activity against Staphylococcus aureus ATCC 6538 after 24 hrs by micro dilution method; format: functional; settings: ATCC 6538, 24 h; method in brief: as §1
Salmonella typhimurium [21] = assay: Antibacterial activity against Salmonella Typhimurium ATCC 13311 treated for 24 hrs followed by sub-cultivated for 72 hrs by micro dilution method; format: functional, Salmonella enterica subsp. enterica serovar Typhimurium; settings: Salmonella enterica; method in brief: as §2
Listeria monocytogenes [22] = assay: Antibacterial activity against Listeria monocytogenes NCTC 7973 treated for 24 hrs followed by sub-cultivated for 72 hrs by micro dilution method; format: functional; method in brief: as §2
Penicillium ochrochloron [23] = assay: Antifungal activity against Penicillium ochrochloron ATCC 9112 after 72 hrs by serial dilution method; format: functional; settings: ATCC 9112, 72 h; method in brief: as §4
Staphylococcus aureus [24] = assay: Antibacterial activity against Staphylococcus aureus ATCC 6538 treated for 24 hrs followed by sub-cultivated for 72 hrs by micro dilution method; format: functional; method in brief: as §2
Trichoderma viride [25] = assay: Antifungal activity against Trichoderma viride IAM 5061 after 72 hrs by serial dilution method; format: functional; settings: IAM 5061, 72 h; method in brief: as §4
Aspergillus flavus [26] = assay: Antifungal activity against Aspergillus flavus ATCC 9643 after 72 hrs by serial dilution method; format: functional; settings: ATCC 9643, 72 h; method in brief: as §4
Salmonella typhimurium [27] = assay: Antibacterial activity against Salmonella Typhimurium ATCC 13311 after 24 hrs by micro dilution method; format: functional, Salmonella enterica subsp. enterica serovar Typhimurium; settings: Salmonella enterica, ATCC 13311, 24 h; method in brief: as §1
Aspergillus versicolor [28] = assay: Antifungal activity against Aspergillus versicolor ATCC 11730 treated for 72 hrs followed by sub-cultivated for 5 days by serial dilution method; format: functional; method in brief: as §3
Escherichia coli [29] = assay: Antibacterial activity against Escherichia coli ATCC 35210 treated for 24 hrs followed by sub-cultivated for 72 hrs by micro dilution method; format: functional; method in brief: as §2
Aspergillus fumigatus [30] = assay: Antifungal activity against Aspergillus fumigatus human isolate treated for 72 hrs followed by sub-cultivated for 5 days by serial dilution method; format: functional; method in brief: as §3
Talaromyces funiculosus [31] = assay: Antifungal activity against Penicillium funiculosum ATCC 36839 after 72 hrs by serial dilution method; format: functional; settings: ATCC 36839, 72 h; method in brief: as §4
Pseudomonas aeruginosa [32] = assay: Antibacterial activity against Pseudomonas aeruginosa ATCC 27853 treated for 24 hrs followed by sub-cultivated for 72 hrs by micro dilution method; format: functional; method in brief: as §2

MIC (Bacillus cereus [1])	MIC (Enterobacter cloacae [2])	MIC (Pseudomonas aeruginosa [5])	MIC (Micrococcus flavus [7])	MIC (Listeria monocytogenes [8])	MIC (Fulvia fulva [9])	MIC (Escherichia coli [11])	MIC (Aspergillus versicolor [12])	MIC (Aspergillus niger [16])	MIC (Aspergillus fumigatus [18])	MIC (Staphylococcus aureus [20])	SMILES	MBC (Enterobacter cloacae [3])	MFC (Aspergillus flavus [4])	MFC (Trichoderma viride [6])	MFC (Fulvia fulva [10])	MFC (Aspergillus niger [13])	MFC (Penicillium ochrochloron [14])	MBC (Bacillus cereus [15])	MFC (Talaromyces funiculosus [17])	MBC (Micrococcus flavus [19])	further results
240 µM (≈ 99.5 µg/mL)	240 µM (≈ 99.5 µg/mL)	240 µM (≈ 99.5 µg/mL)	240 µM (≈ 99.5 µg/mL)	240 µM (≈ 99.5 µg/mL)	240 µM (≈ 99.5 µg/mL)	240 µM (≈ 99.5 µg/mL)	240 µM (≈ 99.5 µg/mL)	240 µM (≈ 99.5 µg/mL)	20 µM (≈ 8.29 µg/mL)	240 µM (≈ 99.5 µg/mL)	COc1cc(Cc2n[nH]c(=S)n2C(C)(C)C)c(S(=O)(=O)N(C)C)cc1OC	420 µM (≈ 174 µg/mL)	360 µM (≈ 149 µg/mL)	240 µM (≈ 99.5 µg/mL)	240 µM (≈ 99.5 µg/mL)	360 µM (≈ 149 µg/mL)	360 µM (≈ 149 µg/mL)	480 µM (≈ 199 µg/mL)	240 µM (≈ 99.5 µg/mL)	420 µM (≈ 174 µg/mL)	MBC (Salmonella typhimurium [21]): 420 µM (≈ 174 µg/mL); MBC (Listeria monocytogenes [22]): 420 µM (≈ 174 µg/mL); MIC (Penicillium ochrochloron [23]): 120 µM (≈ 49.7 µg/mL); MBC (Staphylococcus aureus [24]): 420 µM (≈ 174 µg/mL); MIC (Trichoderma viride [25]): 240 µM (≈ 99.5 µg/mL); MIC (Aspergillus flavus [26]): 240 µM (≈ 99.5 µg/mL); MIC (Salmonella typhimurium [27]): 240 µM (≈ 99.5 µg/mL); MFC (Aspergillus versicolor [28]): 360 µM (≈ 149 µg/mL); MBC (Escherichia coli [29]): 420 µM (≈ 174 µg/mL); MFC (Aspergillus fumigatus [30]): 120 µM (≈ 49.7 µg/mL); MIC (Talaromyces funiculosus [31]): 120 µM (≈ 49.7 µg/mL); MBC (Pseudomonas aeruginosa [32]): 420 µM (≈ 174 µg/mL)
270 µM (≈ 100 µg/mL)	540 µM (≈ 200 µg/mL)	400 µM (≈ 148 µg/mL)	400 µM (≈ 148 µg/mL)	400 µM (≈ 148 µg/mL)	270 µM (≈ 100 µg/mL)	270 µM (≈ 100 µg/mL)	140 µM (≈ 51.9 µg/mL)	270 µM (≈ 100 µg/mL)	140 µM (≈ 51.9 µg/mL)	270 µM (≈ 100 µg/mL)	CCn1c(Cc2cc(OC)c(OC)cc2S(=O)(=O)N(C)C)n[nH]c1=O	540 µM (≈ 200 µg/mL)	450 µM (≈ 167 µg/mL)	270 µM (≈ 100 µg/mL)	270 µM (≈ 100 µg/mL)	450 µM (≈ 167 µg/mL)	270 µM (≈ 100 µg/mL)	810 µM (≈ 300 µg/mL)	270 µM (≈ 100 µg/mL)	400 µM (≈ 148 µg/mL)	MBC (Salmonella typhimurium [21]): 540 µM (≈ 200 µg/mL); MBC (Listeria monocytogenes [22]): 540 µM (≈ 200 µg/mL); MIC (Penicillium ochrochloron [23]): 140 µM (≈ 51.9 µg/mL); MBC (Staphylococcus aureus [24]): 540 µM (≈ 200 µg/mL); MIC (Trichoderma viride [25]): 140 µM (≈ 51.9 µg/mL); MIC (Aspergillus flavus [26]): 270 µM (≈ 100 µg/mL); MIC (Salmonella typhimurium [27]): 400 µM (≈ 148 µg/mL); MFC (Aspergillus versicolor [28]): 450 µM (≈ 167 µg/mL); MBC (Escherichia coli [29]): 270 µM (≈ 100 µg/mL); MFC (Aspergillus fumigatus [30]): 270 µM (≈ 100 µg/mL); MIC (Talaromyces funiculosus [31]): 140 µM (≈ 51.9 µg/mL); MBC (Pseudomonas aeruginosa [32]): 540 µM (≈ 200 µg/mL)
